This is an account of results in ChEMBL document CHEMBL3286352, “Dimeric flavonoids from Arrabidaea brachypoda and assessment of their anti-Trypanosoma cruzi activity” (J Nat Prod, 2014).

Calls of active or inactive are those of the source. The rule behind the calls is not given here. Bounds are passed on as bounds.

The target in data set [1] is Cruzipain (Trypanosoma cruzi) (UniProt P25779). Description: Inhibition of recombinant Trypanosoma cruzi cruzain at 25 uM preincubated for 10 mins followed by substrate addition measured after 10 mins relative to control. Put shortly: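 Recombinant cruzain activated in 0.1 M acetate buffer pH 5.5 with 5.5 mM DTT, adjusted to 0.1 μM. Enzyme in phosphate buffer with 0.01% Triton. Preincubated with compound 10 min at 35 °C, then fluorogenic substrate added for 10 min. Inhibition % = 100 − (A1/A × 100) against cruzain plus substrate RFU. Triplicate; E-64c as standard.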
Sequence of Cruzipain (Trypanosoma cruzi) (P25779 123-467 limits assumed): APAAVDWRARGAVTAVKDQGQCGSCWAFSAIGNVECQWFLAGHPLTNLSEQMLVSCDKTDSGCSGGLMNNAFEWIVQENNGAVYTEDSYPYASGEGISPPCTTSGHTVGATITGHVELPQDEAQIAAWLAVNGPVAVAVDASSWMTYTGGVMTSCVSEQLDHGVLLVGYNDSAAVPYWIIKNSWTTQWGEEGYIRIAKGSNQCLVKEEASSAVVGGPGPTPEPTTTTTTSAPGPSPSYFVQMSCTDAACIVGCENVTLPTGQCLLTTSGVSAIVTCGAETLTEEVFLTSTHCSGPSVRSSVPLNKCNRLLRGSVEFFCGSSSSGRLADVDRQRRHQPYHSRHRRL

The test system of data set [2] is Trypanosoma cruzi. Description: Antitrypanosomal activity against blood stage trypomastigote form of Trypanosoma cruzi Y infected in BALB/c mouse assessed as reduction of blood parasitemia at 100 mg/kg, po qd administered for 5 days relative to control. Format: functional. Also noted: scale not given: the % may be the effect or the level left. Put shortly: (§1)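 Female BALB/c mice, 6–8 weeks, infected ip with 10^4 bloodstream Y trypomastigotes, six per group. From day 5, oral dosing once daily for five days, vehicle saline with 20% DMSO; untreated infected group got vehicle. Motile parasites counted in 5 μL tail-vein fresh blood. Survival checked daily to day 30. Means ± SEM.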

The nature of data set [3]: Cytotoxicity against BALB/c mouse peritoneal macrophages after 72 hrs by AlamarBlue assay. Format: cell-based, Peritoneal macrophage cell. To be noted: read-out: LC50. Put shortly: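 Peritoneal exudate macrophages from BALB/c mice, 1 × 10^5 cells/well in phenol-red-free RPMI-1640 with 10% FBS and 50 μg/mL gentamycin, pre-incubated 24 h at 37 °C, 5% CO2. Compounds from DMSO stocks diluted in medium, five concentrations 0.24–20 μM in triplicate, 72 h. AlamarBlue added over 10 h, read at 570/600 nm. LC50 from three independent experiments, mean ± SD.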

In data set [4] the test system is Trypanosoma cruzi. The data set is described as follows: Antitrypanosomal activity against trypomastigote stage of Trypanosoma cruzi Y assessed as living parasites level after 24 hrs by Neubauer chamber analysis. The format is functional, organism-based. Put shortly: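 Y trypomastigotes from LLC-MK2 culture supernatants, 4 × 10^5 per well. Five concentrations, 0.24–20 μM, from DMSO stocks diluted in medium. Incubated 24 h at 37 °C, 5% CO2. Live parasites counted and compared with untreated culture. Run in triplicate, at least three independent experiments. IC50 as mean ± SD.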

Data set [5] relates to Trypanosoma cruzi. The data set is described as follows: Antitrypanosomal activity against amastigote stage of Trypanosoma cruzi Y in BALB/c mouse peritoneal macrophages assessed as reduction of number of intracellular parasites per 100 cells after 4 days by hematoxylin/eosin staining-based optical microscopic analysis. The format is functional, organism-based. Particulars: 96 h. In short, it runs like this:
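Macrophages plated 2 × 10^5 per well on coverslips in RPMI + 10% FBS for 24 h, infected with trypomastigotes at 10 parasites per macrophage for 2 h, then washed. Compounds at five concentrations, 0.12–10 μM, in triplicate for 6 h. Medium replaced, 4 days further culture. Coverslips fixed in absolute alcohol. IC50 taken as concentration halving amastigotes per 100 macrophages; mean ± SD of three independent experiments.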

Data set [6] has as its system Trypanosoma cruzi. The data set is described as follows: Antitrypanosomal activity against trypomastigote stage of Trypanosoma cruzi Y infected in BALB/c mouse peritoneal macrophages assessed as inhibition of host cell invasion at 10 uM after 2 hrs by hematoxylin/eosin staining-based optical microscopic analysis. The format is functional, organism-based. In short, it runs like this: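 Macrophages at 1 × 10^5 per well on coverslips in RPMI + 10% FBS for 24 h. Infected with trypomastigotes at 100 per macrophage and treated at 10 μM, with amphotericin B 10 μM as reference. Incubated 2 h at 37 °C, washed, then 2 h more in medium. Fixed in absolute alcohol. Percentage of infected macrophages counted after H&E.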

The subject of data set [7] is Trypanosoma cruzi. The data set is described as follows: Antitrypanosomal activity against blood stage trypomastigote form of Trypanosoma cruzi Y infected in BALB/c mouse assessed as reduction of mortality at 100 mg/kg, po qd administered for 5 days measured for 30 days. Format: functional, organism-based. Also noted: dose 100 mg/kg. In short, it runs like this: as §1

In another data set the test system is Mus musculus. The data set is described as follows: Toxicity in BALB/c mouse infected with blood stage trypomastigote form of Trypanosoma cruzi Y at 100 mg/kg, po qd administered for 5 days measured during compound treatment. Format: organism-based. Set-up: dose 100 mg/kg, route oral. To be noted: in vivo, 120 h. Put shortly: as §1

For the molecule `CC(C)CCNC(=O)[C@H](CC(C)C)NC(=O)[C@H]1O[C@@H]1C(=O)O`, the inhibition (usually the share of the control response that was lost under treatment) in data set [1] was found to be 100%.

Take `COc1ccc(/C=C/[C@@H]2c3c(OC)cc(O)cc3O[C@H]3c4c(OC)cc(O)cc4O[C@H](c4ccccc4)[C@@H]23)cc1`: the figures for the Activity with Trypanosoma cruzi [2] and in the data set with Mus musculus were 92% and “Non-toxic”, respectively. In addition, the inhibition in data set [1] is 0%. Besides, in data set [3], the CC50 at 72 h is 15.6 µM. The IC50 (commonly the concentration that inhibits the measured activity by half) in the data set on Trypanosoma cruzi [4] stood at 5.3 µM; in the data set with Trypanosoma cruzi [5] it was 6 µM. Also, in the data set with Trypanosoma cruzi [6], the inhibition result is “Active”. The result in the data set on Trypanosoma cruzi [7] was Active.

Consider `CN(C)c1ccc(C(=C2C=CC(=[N+](C)C)C=C2)c2ccc(N(C)C)cc2)cc1` [GENTIAN VIOLET], for which the CC50 at 72 h in data set [3] is 0.48 µM.

As to `COc1cc(O)cc2c1[C@@H](/C=C/c1ccccc1)[C@@H]1[C@@H](c3ccccc3)Oc3cc(O)cc(OC)c3[C@@H]1O2`, the inhibition in data set [1] worked out at 0%. The CC50 at 72 h in data set [3] amounted to 17.3 µM. Further, the IC50 in the data set on Trypanosoma cruzi [4] amounted to 6.6 µM; in the data set with Trypanosoma cruzi [5] it was 6.8 µM. Further, in the data set with Trypanosoma cruzi [6], the inhibition entry was “Active”.

On to `COc1cc(O)cc2c1[C@@H](/C=C/c1ccc(O)cc1)[C@@H]1[C@@H](c3ccccc3)Oc3cc(O)cc(OC)c3[C@@H]1O2`, for which the inhibition in data set [1] was found to be 0%. Also, the CC50 at 72 h in data set [3] is greater than 20 µM. Further, the IC50 in the data set with Trypanosoma cruzi [4] and in the data set with Trypanosoma cruzi [5] was greater than 20 µM throughout.

For the molecule `O=C(Cn1ccnc1[N+](=O)[O-])NCc1ccccc1` [BENZNIDAZOLE], in the data set on Trypanosoma cruzi [2], the Activity came out at 99%. Moreover, the CC50 at 72 h in data set [3] was greater than 20 µM. Besides, the IC50 in the data set with Trypanosoma cruzi [4] is 11.3 µM. In the data set on Trypanosoma cruzi [6], the inhibition result is “Active”.
